Source: publication PMC3205354 (Chemistry & biology, 2011)

Columns and labels:
FAPP1 PH domain [1] = target: T1, FAPP1 PH domain (Homo sapiens, UniProt Q9HB20); assay: SPR equilibrium binding to lipid vesicles; details: read-out: Kd (SPR); POPC/POPE/PI (75:20:5) liposomes; 10 mM HEPES (pH 7.4), 160 mM KCl, 25°C
T1 sequence (Q9HB20 1-99): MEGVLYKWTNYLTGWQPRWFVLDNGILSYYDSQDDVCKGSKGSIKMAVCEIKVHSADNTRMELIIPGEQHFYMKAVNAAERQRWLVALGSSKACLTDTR

FAPP1 PH domain [2] = target: T1, FAPP1 PH domain; details: 5 mol% in monolayer; ref He, et al., 2011; cited from earlier work
[3] = system: GST-fusion FAPP1 PH domain; assay: Liposome binding assay; set-up: species or system human; details: SUVs of POPC, POPE, POPS and PI (50:20:15:15); 20 mM MOPS, 100 mM KCl, pH 7.0
How it was run: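 GST-tagged FAPP1 PH expressed in E. coli BL21(DE3) and purified on glutathione Sepharose. Lipids dried from CHCl3:MeOH:H2O (65:25:4) were resuspended in MOPS/KCl buffer and extruded 19 times through a 1 µm membrane. Liposomes were pelleted at 25,000 × g for 20 min, resuspended, and incubated with protein (stock 1.7 µg/µl) for 1 hr at room temperature. They were re-pelleted, and pellet and supernatant were analysed by SDS-PAGE.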

FAPP1 PH domain [4] = target: T1, FAPP1 PH domain; assay: NMR 1H,15N HSQC titration; assay type: binding; details: read-out: Kd (NMR); 25 mM Bis-Tris, 150 mM NaCl, pH 6.5, 25°C
How it was run: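 Human FAPP1 PH (aa 1–99), ¹⁵N-labeled, expressed in E. coli Rosetta (DE3) pLysS in ¹⁵NH₄Cl minimal medium (0.1 mM IPTG, room temperature, 6 hr). It was purified on Talon resin, His tag removed with thrombin, then size exclusion. HSQC spectra of 0.1–0.2 mM protein were recorded at 600 MHz with stepwise ligand addition. Normalized ¹H/¹⁵N shift changes were fitted against ligand and protein concentrations to give Kd.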

Kd (FAPP1 PH domain [1]) [mM]	partitioning of GST-FAPP1 PH between supernatant and pelleted SUVs [3]	SMILES	surface pressure (πc) (FAPP1 PH domain [2]) [mN/m]	Kd (FAPP1 PH domain [4]) [mM]
0.00046	half of the protein associated with SUVs	CCCCCCCCCCCCCCCC(=O)OC[C@H](COP(=O)(O)O[C@H]1[C@H](O)[C@@H](O)[C@H](OP(=O)(O)O)[C@@H](O)[C@H]1O)OC(=O)CCCCCCCCCCCCCCC [C16-PtdIns(4)P]	33	–
–	–	O=P(O)(O)OC1[C@@H](O)[C@@H](O)C(OP(=O)(O)O)[C@H](O)[C@H]1O (stereo partly shown) [Ins(1,4)P2, inositol 1,4-bisphosphate]	–	20
